This is a sample that favours compounds with a hit; in the whole collection about 5.5% have one here.
RAM network inh = blocks the yeast RAM network. inhibition, % at 50 µM. S. cerevisiae dse1pr::URA3 reporter, 5-FOA growth OD615, 2 d; analog-sensitive cbk1-as2 kinase mutant strain. actives 1.8% (n = 190,000);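 active = inhibition above a set limit, 3 SD over mean compound inhibition, cut at about 8.4% in these data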;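 also: 0% = DMSO-only wells with no growth and 100% = 10 µM 1-NA-PP1 full growth; inhibition rescues growth on 5-FOA so higher OD means more RAM inhibition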
Cl transport mod = KCC2 (human) Cl- transport modulation; B-score of Tl+ flux slope (higher = more flux/activation; lower = inhibition) at 10 µM; Q9H2X9; AID 1456; KCC2 cells, thallium flux FluoZin-2 fluorescence; actives 2.2% (n = 190,000);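 active = thallium flux slope and its plate-corrected score both differing from the plate sample mean at a set confidence after two filtering rounds, in either direction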;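 also: slope of fluorescence scaled to starting intensity during 10 to 20 s after thallium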
Target sequence (Q9H2X9 whole entry, looked up): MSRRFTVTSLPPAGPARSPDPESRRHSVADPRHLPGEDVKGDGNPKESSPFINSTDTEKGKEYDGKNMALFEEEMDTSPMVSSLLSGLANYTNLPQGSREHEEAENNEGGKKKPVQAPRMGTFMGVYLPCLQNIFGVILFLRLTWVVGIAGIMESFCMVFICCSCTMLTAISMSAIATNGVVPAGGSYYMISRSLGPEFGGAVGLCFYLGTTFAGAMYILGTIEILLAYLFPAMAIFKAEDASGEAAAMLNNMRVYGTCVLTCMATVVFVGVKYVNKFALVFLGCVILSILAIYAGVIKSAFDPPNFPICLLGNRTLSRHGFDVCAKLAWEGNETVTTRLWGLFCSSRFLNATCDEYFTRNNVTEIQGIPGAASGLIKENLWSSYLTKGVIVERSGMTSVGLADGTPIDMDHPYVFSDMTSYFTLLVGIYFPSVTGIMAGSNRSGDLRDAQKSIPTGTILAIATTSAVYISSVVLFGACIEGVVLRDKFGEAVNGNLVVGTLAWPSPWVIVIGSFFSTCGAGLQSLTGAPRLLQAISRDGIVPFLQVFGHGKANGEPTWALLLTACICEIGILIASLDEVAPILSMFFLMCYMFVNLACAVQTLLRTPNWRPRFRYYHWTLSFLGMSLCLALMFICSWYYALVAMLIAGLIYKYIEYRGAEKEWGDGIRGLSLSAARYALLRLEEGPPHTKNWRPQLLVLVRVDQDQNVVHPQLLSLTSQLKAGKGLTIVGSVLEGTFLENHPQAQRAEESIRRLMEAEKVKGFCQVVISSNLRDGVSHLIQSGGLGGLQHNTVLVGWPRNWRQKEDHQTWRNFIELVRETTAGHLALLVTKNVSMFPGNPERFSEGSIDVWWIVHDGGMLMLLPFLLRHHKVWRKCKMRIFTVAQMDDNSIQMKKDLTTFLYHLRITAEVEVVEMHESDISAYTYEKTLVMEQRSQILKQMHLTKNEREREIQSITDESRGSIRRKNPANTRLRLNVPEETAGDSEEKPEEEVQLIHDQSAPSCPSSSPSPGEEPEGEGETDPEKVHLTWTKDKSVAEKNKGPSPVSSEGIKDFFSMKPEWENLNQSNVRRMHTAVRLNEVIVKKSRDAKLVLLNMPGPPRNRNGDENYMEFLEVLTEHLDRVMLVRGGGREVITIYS
Yeast life ext = yeast lifespan extension; actives 0.68% (n = 130,000); S. cerevisiae growth with nicotinamide, OD615; deaD strain in restrictive glucose medium; inhibition of the nicotinamide effect, % at 10 µM;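 active = inhibition above a set limit, placed 3 SD over the median of all compounds, cut at about 26% in these data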;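 also: 0% = nicotinamide-treated wells and 100% = cells grown without nicotinamide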
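assay system = DeaD-strain S. cerevisiae | buffer or medium = restrictive glucose medium | reagent = 1.5 mM nicotinamide | compound = 10 µM single point, 0.25% DMSO | incubation = 48 h compound exposure at 30 °C, humidified | signal = OD615 measurement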
BB579 growth dn = reduces growth of yeast BB579 in restrictive medium. S. cerevisiae BB579 growth, OD615, 48 h. inhibition, % at 10 µM. actives 0.51% (n = 140,000). AID 804;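 active = inhibition above a set limit, 3 SD over the mean compound inhibition, cut at about 44% in these data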
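Assay system: S. cerevisiae DeaD strain BB579 yeast. Medium: CSMM-D restrictive synthetic medium containing dextrose (glucose). Times: 4 h cell preincubation, 48 h compound exposure, 30 °C humidified. Signal: OD615 turbidity measurement. Benchmarks: positive control amphotericin B 10 µg/mL.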
WT yeast gro inh = growth inhibition of WT yeast, mitochondrial fusion screen. mitochondrial fusion phenotypic screen, WT strain. inhibition, % at 10 µM. actives 2.1% (n = 190,000); in the data active = inhibition above about 58%; tested in S. cerevisiae
KCC2 secondary = confirmation of human KCC2 transport modulators | shares compounds with Cl transport mod | HEK293-KCC2, thallium flux, FluoZin2 fluorescence; hits give high values | normalised thallium flux (F/F0 slope) at 10 µM | actives 15% (n = 3,700);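 active = thallium flux slope above the same plate's solvent-only control mean plus 3 SD; inconclusive = the two replicate wells disagree; inactive = no significant difference from solvent-only control wells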
KCC2 bumet counter = bumetanide-insensitive thallium flux in KCC2 cells with ouabain, counter-screen | AID 1714 | normalized thallium flux at 10 µM | actives 49% (n = 3,700) | shares compounds with Cl transport mod | HEK293-KCC2 + bumetanide/ouabain, thallium flux FluoZin2; hits give high values;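 active = thallium entry rate above the same plate's blocked-transporter control wells by more than 3 SD; inconclusive = the two repeat wells disagree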;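 also: raw slope of fluorescence over initial fluorescence between 10 and 20 s after thallium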
KCC2 secondary2 = confirmation of human KCC2 transport modulators; shares compounds with Cl transport mod; HEK293-KCC2, thallium flux FluoZin2 fluorescence; actives lie on both sides; F/F0 rise rate, 10–20 s post-thallium; normalized thallium flux at 10 µM; actives 23% (n = 3,700); AID 1715;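 active = thallium flux slope more than 3 SD above or below the plate's solvent-only control mean, mostly below; inconclusive = the two repeat wells disagreed; inactive = no significant shift from solvent-only controls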;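 also: raw slope with 0.1% DMSO as baseline and bumetanide as block control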
HEK counter1 = counter-screen for KCC2 modulators: effect in parental HEK293 cells; shares compounds with Cl transport mod; thallium flux FluoZin2, ouabain; baseline-ratio fluorescence slope, 10–20 s after thallium; thallium flux rate (normalised fluorescence) at 10 µM; actives 46% (n = 3,700);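 active = thallium flux rate significantly above the same plate's solvent-only control wells, beyond their mean plus 3 SD; inconclusive = the two replicate wells gave conflicting results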
KCC2 ouabain = modulates human KCC2 on retest with ouabain; shares compounds with Cl transport mod; HEK293-KCC2, thallium flux FluoZin2 fluorescence; bidirectional: low = inhibitor, high = activator; raw Tl+ flux slope (below DMSO = inhibition, above = activation) at 10 µM; actives 48% (n = 3,700);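 active = thallium flux slope beyond 3 SD from same-plate DMSO control mean in most replicates, usually higher, sometimes lower; inconclusive = repeat tests gave conflicting results; inactive = no significant difference from controls in most replicates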;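 also: slope of initial-normalized fluorescence between seconds 10 and 20 after thallium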
HEK293 Tl flux2 = acts in parental HEK cells, second KCC2 counter-screen. actives 33% (n = 3,700). thallium flux slope at 10 µM. HEK293 parental, thallium flux FluoZin-2 fluorescence slope. AID 1718. shares compounds with Cl transport mod;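 active = thallium flux slope above the same plate's solvent-control mean plus 3 SD in both duplicate wells; inconclusive = duplicate wells that disagreed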;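 also: run without ouabain in cells lacking the KCC2 cotransporter; slope of fluorescence scaled to its starting value between 10 and 20 s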
* hit, by the source's call; ? = inconclusive; / = not tested or not shown.

SMILES	RAM network inh	Cl transport mod	Yeast life ext	BB579 growth dn	WT yeast gro inh	KCC2 secondary	KCC2 bumet counter	KCC2 secondary2	HEK counter1	KCC2 ouabain	HEK293 Tl flux2
O=C(CCCn1c(=O)oc2ccccc21)N1CCc2ccccc2C1	-0.3	/	-8.0	-14.2	0.1	0.00822	0.00611	0.0321	0.00702	0.0181*	0.0102
O=[N+]([O-])c1c(NCCO)cc(N2CCCCC2)c2nonc12	0.6	-0.723	/	/	-9.2	/	/	/	/	/	/
Brc1ccc(CSc2nnc(-c3cnccn3)n2Cc2ccco2)cc1	-0.1	-4.31*	1.5	-27.3	2.9	0.0146	0.00332	0.0269	0.00503*	0.0131*	0.00931
Cc1cccc(NC(=S)Nc2ccc(N3CCOCC3)cc2)c1C	0.9	1.6	1.0	-9.6	4.9	/	/	/	/	/	/
Cc1ccc(Nc2nnc(SCc3cc(=O)n4ccsc4n3)s2)c(C)c1	1.3	-7.59*	-1.9	-48.0	28.4	0.00865	0.00678	?	0.00381	0.0163*	0.0112
COc1cccc(C2=NN(C(=O)c3ccccc3)C(O)(C(F)(F)F)C2)c1 (stereo not drawn)	2.7	3.15*	7.4	-81.0	42.5	0.0111	0.0181*	0.0325	0.0124*	?	?
O=C(Nc1sc2c(c1C(=O)O)CCCCC2)c1ccccc1	5.0	1.64	/	/	1.6	/	/	/	/	/	/
Cc1ccc(CNC(=O)c2cc3c(=O)n(C)c4ccccc4c3n2C)o1	6.4	-4.33*	-8.0	-21.2	-3.9	0.0103	0.00675	0.0279	0.00763	0.0218*	?
COCCNC(=S)N/N=C(\C)c1cc2ccccc2o1	0.4	19*	-8.7	-47.0	22.6	0.00602	0.0245*	?	0.0224*	0.0286*	0.0183*
S=c1[nH]nc(-c2ccc(Br)cc2)n1Cc1ccco1	3.6	/	-18.9	-55.4	21.6	0.00655	0.016*	0.029	0.0146*	?	0.0142*
CCC(C)c1ccc(OCC(=O)Nc2ccc3[nH]c(=O)[nH]c3c2)cc1 (stereo not drawn)	2.8	0.804	4.9	-26.4	-6.8	/	/	/	/	/	/
Cc1ccc(C(=O)NC(=S)N2CCN(C(=O)OC(C)(C)C)CC2)cc1Br	4.3	19.5*	/	/	1.8	?	0.0877*	0.0744*	0.0616*	0.0874*	0.0566*
COc1ccc(NC(=O)CSc2nc(-c3ccncc3)nn2CC(=O)N2CCCC2)cc1	-0.8	-4.25*	-13.1	-17.9	6.5	0.0069	0.00477	0.0279	0.00737	0.018	0.0105
CCOC(=O)c1c(-c2ccccc2)csc1NC(=O)CCN1CCOCC1	0.4	0.0403	-7.9	22.2	56.6	/	/	/	/	/	/
Cc1cccc(OCc2n[nH]c(=S)n2Cc2ccccc2)c1	0.1	8.93*	/	/	65.4*	0.0134*	0.0617*	0.0329	0.0179*	0.0258	0.0122*
O=C(Cn1cc(C(F)(F)F)ccc1=O)N/N=C/c1ccccc1	-0.4	-0.174	/	/	-13.0	/	/	/	/	/	/
S=c1[nH]nc(COc2ccccc2)n1/N=C/C=C/c1ccco1	/	16.2*	/	/	/	0.0072	0.0498*	0.0273	0.0118*	0.0282*	?
O=C(CSc1nnc2ccccn12)N1CCc2ccccc2C1	0.4	0.455	-3.3	-24.8	1.8	/	/	/	/	/	/
CC(C)C1Nc2ccc(C(=O)O)cc2C2C=CCC21 (stereo not drawn)	2.9	2.45	/	/	-21.7	/	/	/	/	/	/
CCOc1ccc(-c2nnn(CC(=O)NCc3ccc(OC)cc3)n2)cc1OCC	0.6	0.978	-7.8	-50.5	5.7	/	/	/	/	/	/
COc1ccc(/C=C2\C(=O)NC(=S)N2C(=O)c2ccc(C)cc2)cc1	4.4	7.53*	0.2	-43.5	2.8	0.00621	0.0208*	0.0387*	0.0189*	0.0283*	0.0212*
Cc1cccc(S(=O)(=O)c2c(N)n(-c3ccccc3)c3nc4ccccc4nc23)c1	6.0	-0.0673	3.4	-34.3	-7.0	/	/	/	/	/	/
COc1ccccc1CCNC(=O)CCSc1nc(-c2ccco2)cc(C(F)(F)F)n1	6.2	-0.465	/	-17.6	4.0	/	/	/	/	/	/
COc1ccc(O)c(C(=O)c2cc(C(=O)NCCc3ccccc3)c(=O)n(CCc3ccccc3)c2)c1	6.4	-2.16	-2.5	-2.1	29.7	/	/	/	/	/	/
CCn1ncc(Cl)c1C(=O)NC(=S)Nc1c(C)cc(C)cc1[N+](=O)[O-]	-0.1	85.2*	7.3	-54.0	35.9	0.0328*	0.155*	0.0439*	0.0757*	0.0721*	0.0261*
SMILES	RAM network inh	Cl transport mod	Yeast life ext	BB579 growth dn	WT yeast gro inh	KCC2 secondary	KCC2 bumet counter	KCC2 secondary2	HEK counter1	KCC2 ouabain	HEK293 Tl flux2
Cc1cc(C)c[n+](CC(=O)c2cc3ccccc3oc2=O)c1	0.8	-0.821	4.8	-35.6	-12.3	/	/	/	/	/	/
O=C(CSCc1ccc(F)cc1)N1CCN(c2ccc(F)cc2)CC1	-0.8	-3.55*	-4.0	-30.4	-10.1	0.00626	?	0.0316	0.00366	0.0165*	0.0113
Cc1nn(-c2ccccc2)c(C)c1/C=C/C(=O)OCC(=O)NC1CCS(=O)(=O)C1 (stereo not drawn)	0.7	/	/	/	8.4	0.0056	0.00441	0.027	0.00806	0.0177	0.0102
S=c1[nH]nc(COc2ccccc2)n1/N=C/C=C/c1ccccc1	3.7	12.3*	2.2	-4.0	70.7*	0.0135*	0.139*	0.0341	0.0209*	0.0563*	?
CCOC(=O)c1cnc(-c2ccccc2)nc1Oc1ccc(Cl)c(Cl)c1	5.1	/	-5.7	-9.4	4.1	/	/	/	/	/	/
CCCOc1cccc(-c2cc(C(=O)NN)c3ccccc3n2)c1	2.6	22*	-6.5	-26.0	20.0	0.00654	0.00438	0.0289	0.00731	0.0188	0.00961
O=C(Nc1ccn(-c2ccccc2)n1)c1ccc(S(=O)(=O)N2CCCCCC2)cc1	7.4	/	-8.3	-7.2	21.5	?	0.00411	0.0291	0.0072	0.016*	0.0108
CC(c1ccccc1)n1c(-c2cccs2)nc2c(c(=O)c3ccccc3n2C)c1=O (stereo not drawn)	/	-3.6*	/	/	/	0.00773	0.0064	0.0292	0.00568*	0.0184	0.00967
Cc1cc(NC(=O)CSc2ccc3nnc(CCNS(=O)(=O)c4ccccc4)n3n2)no1	-0.1	-0.0111	/	/	2.1	/	/	/	/	/	/
O=C(Nc1ccc2c(c1)OCCO2)c1ccc(NC(=O)C2CCCO2)cc1 (stereo not drawn)	1.3	/	-5.4	-1.0	-4.7	/	/	/	/	/	/
CCOC(=O)NC(=O)c1cn(Nc2ccccc2C(F)(F)F)c(=O)[nH]c1=O	/	-1.49	/	/	/	/	/	/	/	/	/
Cc1nc(N2CCC(C)CC2)c2c(C)c(C(=O)Nc3ccccc3C(F)(F)F)sc2n1	0.6	-0.957	/	/	51.6	/	/	/	/	/	/
Cc1cc(C)c2nc(N3CCC(C(=O)N4CCCC4)CC3)sc2c1	-0.8	/	-10.6	-25.3	25.8	?	0.00573	0.0339	0.00408	0.0148*	0.0113
